In PMC3862411 (International Journal for Parasitology, Drugs and Drug …, 2012):
Several values for one entry are separate records, joined by “and”; a condition that tells them apart may be missing. Identical values can stand only once. Marks after values point to notes of the source that are not given here.

Assays:
[1] = assay type: in vivo, lambs; conditions: for AUC: area under the concentration vs time curve extrapolated to infinity / Cmax: peak plasma concentration / Tmax: time to peak plasma concentration / t 1/2 el: elimination half-life: mean ± SD, n = 6
Method in brief: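 Six infected lambs per group got test compound intraruminally at 0.2 mg/kg. Heparinized jugular blood was taken before and at 0, 3, 6, 9 h and 1–13 days, spun at 2000g for 20 min, and plasma assayed by fluorescence HPLC. Non-compartmental analysis: Cmax observed; AUC by trapezoidal rule extrapolated to infinity; t½ = ln2/λz; MRT from AUMC/AUC. Mean ± SD; ANOVA or Kruskal–Wallis.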

[2] = tested on: Trichostrongylus colubriformis; test: Adult nematode worm counts and efficacy 14 days post-treatment; assay type: in vivo; conditions: small intestine, 14 days post-administration, IR 0.2 mg/kg
Method in brief: (§1)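 Romney Marsh lambs (27.2 ± 4.48 kg), naturally infected with resistant GI nematodes and grazing lucerne/clover pasture, got a single intraruminal dose of test compound at 0.2 mg/kg. Six treated and six untreated lambs were killed by captive bolt at day 14. Abomasal, small and large intestinal contents were counted by WAAVP guidelines. Geometric mean worm burdens gave % efficacy, treated versus untreated.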

Trichuris spp. = test: as above; assay type: in vivo; conditions: large intestine, 14 days post-administration, IR 0.2 mg/kg
Method in brief: as §1

Haemonchus spp. = test: as above; assay type: in vivo; conditions: abomasum, 14 days post-administration, IR 0.2 mg/kg
Method in brief: as §1

[3] = tested on: resistant Haemonchus contortus; assay type: in vivo; conditions: for Total mass of H. contortus specimens recovered: day 1 and 2 post-treatment, IR 0.2 mg/kg
Method in brief: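 Infected lambs got test compound intraruminally at 0.2 mg/kg, four killed at 0.5, 1 and 2 days. The total H. contortus mass from abomasal contents was washed in 4 °C saline, blotted, weighed and frozen at −20 °C. Drug was measured by fluorescence HPLC (C18, 0.2% acetic acid/methanol/acetonitrile 1.6/60/38.4, 1.5 ml/min, 30 °C, ex 365/em 475 nm). n = 4.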

Trichostrongylus axei = test: Adult nematode worm counts and efficacy 14 days post-treatment; assay type: in vivo; conditions: abomasum, 14 days post-administration, IR 0.2 mg/kg
Method in brief: as §1

[4] = Drug concentrations in GI contents and mucosal tissues; assay type: in vivo, lambs; conditions: for Drug concentration, abomasal mucosa / Drug concentration, intestinal mucosa: IR 0.2 mg/kg, lambs
Method in brief: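 After intraruminal 0.2 mg/kg test compound, four infected lambs per time point were killed at 0.5, 1 and 2 days. Abomasal and cranial jejunum contents and mucosal tissue were sampled, stored at −20 °C and assayed by validated fluorescence HPLC (C18, 30 °C, ex 365/em 475 nm). Values are in ng/g, mean ± SD, n = 4.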

resistant GI nematodes = test: Faecal egg count reduction test; assay type: in vivo, GI nematodes in lambs; conditions: IR 0.2 mg/kg; for FECRT: 14 days post-treatment vs untreated control; for Mean epg (range), arithmetic mean of eggs per gram of faeces: Day 14 post-treatment
Method in brief: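 Faeces were sampled at day −1 and day 14 after a single intraruminal 0.2 mg/kg dose to naturally infected lambs. Eggs per gram were counted by modified McMaster. FECRT compared arithmetic mean epg of treated versus untreated controls at day 14, with 95% confidence limits per Coles. Counts were compared by Kruskal–Wallis.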

Cooperia spp. = test: Adult nematode worm counts and efficacy 14 days post-treatment; assay type: in vivo; conditions: small intestine, 14 days post-administration, IR 0.2 mg/kg
Method in brief: as §1

Nematodirus spp. = test: as above; assay type: in vivo; conditions: small intestine, 14 days post-administration, IR 0.2 mg/kg
Method in brief: as §1

Teladorsagia spp. = test: as above; assay type: in vivo; conditions: abomasum, 14 days post-administration, IR 0.2 mg/kg
Method in brief: as §1

mammalian P-gp = conditions: in vitro; ref Lespine et al., 2007; cited from earlier work
[5] = sheep, plasma, other: intraruminal, 0.2 mg/kg
[6] = sheep (lambs), abomasal mucosa, other: intraruminal, 0.2 mg/kg

Row | Molecule | Time up to which drug was detected in plasma ([1]; lambs, IR 0.2 mg/kg) | AUC: area under the concentration vs time curve extrapolated to infinity ([1]; lambs, IR 0.2 mg/kg, plasma) | Cmax: peak plasma concentration ([1]; lambs, IR 0.2 mg/kg, plasma) | Efficacy, Trichostrongylus colubriformis [2] [%] | Worm counts (geometric mean), Trichostrongylus colubriformis [2] | Efficacy, Trichuris spp. (Trichuris spp.) [%] | Worm counts (geometric mean), Trichuris spp. (Trichuris spp.) | Efficacy, Haemonchus spp. (H. contortus) (Haemonchus spp.) [%] | Worm counts (geometric mean), Haemonchus spp. (Haemonchus spp.) | Total mass of H. contortus specimens recovered [3] [g] | Efficacy, Trichostrongylus axei (Trichostrongylus axei) [%] | Worm counts (geometric mean), Trichostrongylus axei (Trichostrongylus axei) | FECRT (resistant GI nematodes) | Mean epg (range), arithmetic mean of eggs per gram of faeces (resistant GI nematodes) | Efficacy, Cooperia spp. (Cooperia spp.) [%] | Worm counts (geometric mean), Cooperia spp. (Cooperia spp.) | Efficacy, Nematodirus spp. (Nematodirus spp.) [%] | Worm counts (geometric mean), Nematodirus spp. (Nematodirus spp.) | Efficacy, Teladorsagia spp. (Teladorsagia spp.) [%] | Worm counts (geometric mean), Teladorsagia spp. (Teladorsagia spp.) | also measured
1 | abamectin [ABM] | up to 8 days post-treatment | 34.8 ± 11.3^a ng d/ml | 13.6 ± 2.64^a ng/ml | 100 | 0 | 100 | 0 | 39.7 | 769 | 1.13 to 1.50 | 100 | 0 | 0% | 4460^a (1200–6000) | 100 | 0 | 99.8 | 2.32 | 100 | 0 | Tmax: time to peak plasma concentration ([1]; lambs, IR 0.2 mg/kg, plasma): 0.90 ± 0.26^a days; t 1/2 el: elimination half-life ([1]; lambs, IR 0.2 mg/kg, plasma): 1.10 ± 0.25^a days; Drug concentration, abomasal mucosa ([4]; 0.5 days post-treatment): 76.8 ± 11.6^a ng/g; Drug concentration, intestinal mucosa ([4]; 0.5 days post-treatment): 203 ± 11.5^a ng/g; Drug concentration, abomasal mucosa ([4]; 1 day post-treatment): 78 ± 24.2^a ng/g; Drug concentration, intestinal mucosa ([4]; 1 day post-treatment): 152 ± 12.4^a ng/g; Drug concentration, abomasal mucosa ([4]; 2 days post-treatment): 64.6 ± 45.4^ab ng/g; Drug concentration, intestinal mucosa ([4]; 2 days post-treatment): 118 ± 85.9^a ng/g
2 | CC[C@H](C)[C@H]1O[C@]2(CC[C@@H]1C)C[C@@H]1C[C@@H](C/C=C(\C)[C@@H](O[C@H]3C[C@H](OC)[C@@H](O[C@H]4C[C@H](OC)[C@@H](O)[C@H](C)O4)[C@H](C)O3)[C@@H](C)/C=C/C=C3\CO[C@@H]4[C@H](O)C(C)=C[C@@H](C(=O)O1)[C@]34O)O2 [IVM, ivermectin] | up to 8 days post-treatment | 23.6 ± 7.63^a ng d/ml | 9.02 ± 1.47^b ng/ml | 99.3 | 6.28 | 100 | 0 | 20.1 | 1021 | 1.02 to 1.38 | 100 | 0 | 0% | 4620^a (1860–12480) | 98.2 | 3.08 | 99.5 | 4.87 | 99.7 | 5 | Tmax: time to peak plasma concentration ([1]; lambs, IR 0.2 mg/kg, plasma): 1.06 ± 0.52^a days; t 1/2 el: elimination half-life ([1]; lambs, IR 0.2 mg/kg, plasma): 1.15 ± 0.30^a days; Drug concentration, abomasal mucosa ([4]; 0.5 days post-treatment): 76.5 ± 9.83^a ng/g; Drug concentration, intestinal mucosa ([4]; 0.5 days post-treatment): 198 ± 55.7^a ng/g; Drug concentration, abomasal mucosa ([4]; 1 day post-treatment): 58.2 ± 8.75^a ng/g; Drug concentration, intestinal mucosa ([4]; 1 day post-treatment): 117 ± 26.8^a ng/g; Drug concentration, abomasal mucosa ([4]; 2 days post-treatment): 42.6 ± 4.53^a ng/g; Drug concentration, intestinal mucosa ([4]; 2 days post-treatment): 128 ± 51.4^a ng/g
3 | CO/N=C1\C[C@]2(C[C@@H]3C[C@@H](C/C=C(\C)C[C@@H](C)/C=C/C=C4\CO[C@@H]5[C@H](O)C(C)=C[C@@H](C(=O)O3)[C@]45O)O2)O[C@H](/C(C)=C/C(C)C)[C@H]1C [MXD, moxidectin] | ≤ 13 days post-treatment | 29.5 ± 3.87^a ng d/ml |  | 100 | 0 | 100 | 0 | 89.6 | 133 | 0.13 to 0.14 | 100 | 0 | 86% and 86.8% | 570^b (240–960) | 100 | 0 | 100 | 0 | 100 | 0 | Plasma mean residence time (MRT) compared to ABM and IVM ([1]; lambs, IR 0.2 mg/kg): significant longer; Cmax [1, 5]: 11.3 ± 2.87 ng/mL; Tmax [1, 5]: 13 h; half-life [1, 5]: 113 h; Drug concentrations recovered within adult H. contortus compared to ABM and IVM ([3]; day 2 post-treatment): lower; Concentrations in GI contents and mucosal tissues compared to IVM and ABM ([4]; 2 days post-treatment): significantly lower; concentration at 0.5 days [4, 6]: 65.5 ± 9.74 ng/g; concentration at 1 day [4, 6]: 48.3 ± 12.7 ng/g; concentration at 2 days [4, 6]: 30.1 ± 5.8 ng/g; Affinity by mammalian P-gp compared to avermectin-type compounds (mammalian P-gp): lower affinity
